We go through 1 compound from ChEMBL document CHEMBL1122384, “Synthesis and evaluation of 24-(isopropyl[75Se]seleno)chol-5-en-3 beta-ol” (J Med Chem, 1983).

For experiment [1], the species on record is Homo sapiens. The experiment can be described thus: Adsorbed radiation dose value was calculated to human spleen. It is filed as functional. Put shortly: (§1)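 Human absorbed radiation dose estimated by the standard MIRD method from rat tissue distribution (% dose/g, 1 h–21 days) and excretion data. Excretion came from three individually caged female rats, with urine and feces collected daily over 21 days.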

For experiment [2], the species on record is Homo sapiens. Description: Adsorbed radiation dose value was calculated to human kidney. It is filed as functional. Put shortly: as §1
Experiment [3] is filed under the species Homo sapiens. Description: Adsorbed radiation dose value was calculated to human small intestine. The class given is functional. The method, boiled down: as §1
For experiment [4], the species on record is Homo sapiens. Description: Adsorbed radiation dose value was calculated to human adrenal. The class given is functional. Put shortly:
as §1

Experiment [5] is filed under the species Homo sapiens. Description: Adsorbed radiation dose value was calculated to human pancreas. It is filed as functional. The method, boiled down: as §1
The species named for experiment [6] is Homo sapiens. Description: Adsorbed radiation dose value was calculated to human lungs. It is filed as functional. The method, boiled down: as §1
For experiment [7], the species on record is Homo sapiens. Description: Adsorbed radiation dose value was calculated to human ovaries. It is filed as functional, Female gonad. Put shortly:
as §1

Experiment [8] is filed under the species Homo sapiens. The experiment can be described thus: Adsorbed radiation dose value was calculated to human liver. The class given is functional. Put shortly: as §1
Experiment [9] is filed under the species Homo sapiens. Description: Adsorbed radiation dose value was calculated to human total body. The class given is functional. Put shortly: as §1

Structures are written as SMILES.

With `CC(C)[73Se]CCC[C@H](C)[C@H]1CC[C@H]2[C@@H]3CC=C4C[C@@H](O)CC[C@]4(C)[C@H]3CC[C@]12C`, the Dose was 1.9 rd mCi-1 in the experiment listed under Homo sapiens [1]; 0.67 rd mCi-1 in the experiment listed under Homo sapiens [2]; 0.64 rd mCi-1 in the experiment listed under Homo sapiens [3]; 1.6 rd mCi-1 in the experiment filed under Homo sapiens [4]; 0.5 rd mCi-1 in the experiment listed under Homo sapiens [5]; 1.7 rd mCi-1 in the experiment filed under Homo sapiens [6]. Further, the Dose in the experiment listed under Homo sapiens [7] is 1.2 rd mCi-1; in the experiment filed under Homo sapiens [8], 1.7 rd mCi-1; in the experiment listed under Homo sapiens [9], 0.24 rd mCi-1.
